Assay outcomes from PubChem.
HER2 expr 66K: inhibitors of Her2 protein expression, primary screen, SKBR-3 cells, AlphaScreen, 66K library; Receptor tyrosine-protein kinase erbB-2 (Homo sapiens), P04626; SKBR-3 HER2 protein level, 18-24 h; hits give low values; HER2 level % of control, % at 10 µM; actives 0.69% (n = 65,000); AID 645, 2007;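 active = HER2 level under 5% of the carrier-only control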;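 also: 100% = DMSO carrier and 0% = 500 nM PU-H71 HSP90 inhibitor; lower value means stronger loss of Her2 protein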
Target sequence (P04626 whole entry, looked up): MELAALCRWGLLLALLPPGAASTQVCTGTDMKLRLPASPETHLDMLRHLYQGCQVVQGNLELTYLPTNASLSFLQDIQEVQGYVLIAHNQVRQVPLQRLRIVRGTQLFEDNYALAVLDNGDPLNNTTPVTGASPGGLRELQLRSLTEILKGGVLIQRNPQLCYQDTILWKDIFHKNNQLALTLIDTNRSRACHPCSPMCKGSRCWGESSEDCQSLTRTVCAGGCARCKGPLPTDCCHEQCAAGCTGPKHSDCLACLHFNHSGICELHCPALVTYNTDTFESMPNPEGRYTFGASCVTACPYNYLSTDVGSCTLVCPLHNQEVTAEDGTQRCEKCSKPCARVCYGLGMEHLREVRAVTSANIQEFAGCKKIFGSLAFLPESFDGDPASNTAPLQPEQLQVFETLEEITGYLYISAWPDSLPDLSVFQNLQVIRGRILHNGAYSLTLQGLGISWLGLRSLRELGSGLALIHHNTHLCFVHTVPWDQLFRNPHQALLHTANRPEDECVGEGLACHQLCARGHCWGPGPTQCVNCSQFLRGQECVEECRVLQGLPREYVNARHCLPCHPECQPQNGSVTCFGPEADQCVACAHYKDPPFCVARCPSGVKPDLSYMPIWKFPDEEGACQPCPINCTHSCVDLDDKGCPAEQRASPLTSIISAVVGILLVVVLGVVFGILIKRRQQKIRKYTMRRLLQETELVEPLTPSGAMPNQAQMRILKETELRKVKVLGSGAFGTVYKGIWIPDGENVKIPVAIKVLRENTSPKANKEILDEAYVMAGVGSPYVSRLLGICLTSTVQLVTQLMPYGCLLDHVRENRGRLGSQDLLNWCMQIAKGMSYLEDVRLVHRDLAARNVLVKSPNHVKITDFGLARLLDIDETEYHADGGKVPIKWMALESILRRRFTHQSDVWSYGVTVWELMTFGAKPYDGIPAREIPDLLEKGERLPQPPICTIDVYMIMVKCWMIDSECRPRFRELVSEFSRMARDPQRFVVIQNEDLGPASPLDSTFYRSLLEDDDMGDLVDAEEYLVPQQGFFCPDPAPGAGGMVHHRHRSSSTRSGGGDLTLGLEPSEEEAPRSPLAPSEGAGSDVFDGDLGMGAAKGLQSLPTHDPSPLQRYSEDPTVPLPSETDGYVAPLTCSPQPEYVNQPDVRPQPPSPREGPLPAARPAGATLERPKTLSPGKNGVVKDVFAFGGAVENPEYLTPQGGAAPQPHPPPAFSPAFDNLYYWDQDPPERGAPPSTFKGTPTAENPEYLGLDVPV
Htt clearance: clearance of mutant huntingtin inclusions, primary screen, imaging, HeLa Exon1htt(103Q)mCFP, confocal imaging | aggregate imaging; zero = plate's median compound well | inhibition, % at 1.5 µM | actives 0.42% (n = 47,000) | AID 853, 2007;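 active = inhibition of aggregate fluorescence above about 70%, also judged a hit by eye on the cell image, limit read from the data, passing the limit was not always enough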;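 also: cells exposed to compound for three days before fixation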
SK-BR-3 tox 24h: SK-BR-3 proliferation inhibitors, primary screen, cell-based, human, 24 h; SK-BR-3 viability, CellTiter-Glo ATP luminescence; hits give low values; viability, % at 10 µM; actives 0.47% (n = 41,000); AID 847, 2007;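 active = viability at or below the median of all test compounds minus 3 SD, in both replicates if run twice, cut at about 45% in these data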;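 also: 100% = median untreated cell wells and 0% = median positive control drug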
HEK293 NFkB inh: inhibitors of PMA/ionomycin-induced NF-kB reporter, primary screen, antigen receptor NF-kB inhibitor project, cell-based, HEK-293 luciferase reporter, luminescence; HEK-293 NF-kB luciferase reporter; AID 465, 2006; inhibition, % at 3 µM; actives 0.21% (n = 62,000);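 active = inhibition above the mean of all tested compounds plus 3 SD, cut at about 40% in these data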;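 also: 0% = stimulated DMSO wells and 100% = 10 µM reference inhibitor 5653914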
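Signal: luciferase luminescence; Material: HEK-293 cells with stable firefly luciferase reporter driven by four HIV NF-kB elements; Probe or stimulus: PMA with ionomycin; Replication: tested once; Times: 1 h compound pretreatment, then 16 h stimulation at 37 °C, 5% CO2; Benchmarks: DMSO and 10 µM reference inhibitor; Evaluation: per-plate % inhibition versus controls.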
Jurkat viability: cytotoxicity toward Jurkat T cells, primary screen, cytotoxicity control, cell-based, Jurkat E6.1, 60K MLSMR library; Jurkat E6.1 viability, ATP luminescence, 48 h; inhibition, % at 4 µM; actives 1.2% (n = 56,000);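 active = inhibition above the mean inhibition of all tested compounds plus 3 SD, cut at about 28% in these data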
The depositor's hits bear a star; . = no result given. This is a sample that favours compounds with a hit; in the whole collection about 1.9% have one here.

SMILES | HER2 expr 66K | Htt clearance | SK-BR-3 tox 24h | HEK293 NFkB inh | Jurkat viability
CCCSC1=C(C#N)C(c2ccc(OC)cc2)C2=C(CC(C)(C)CC2=O)N1 (configuration not stated) | 87 | . | 81 | . | .
Nc1c(S(=O)(=O)c2cccc(Cl)c2)c2nc3ccccc3nc2n1/N=C/c1ccc(O)c(O)c1 | -13* | . | 2.7* | 7 | 6
Cc1ccc(-c2nsc3c(N4CCC(C(N)=O)CC4)ncnc23)cc1 | 82 | . | 91 | 42* | 0
c1ccc(-c2nc(N3CCCCCC3)c3ccccc3n2)nc1 | 43 | -115 | 195 | 11 | 72*
Cc1cc(C)nc(SC2=CS(=O)(=O)c3ccccc32)n1 | 39 | -29 | 82 | 22 | 12
Cc1cc(=O)n2nc(N3CCC(C(=O)NC4CCCc5ccccc54)CC3)sc2n1 (configuration not stated) | 124 | . | . | 12 | -2
COc1cccc(N2CCN(c3c4c(nc5ncnn35)CCC4)CC2)c1 | 110 | -9 | 25* | 21 | .
CSc1nsc(/C=C/Nc2ccc(C)cc2)c1C#N | . | -62 | . | . | .
CCCCC(=O)Nc1ncc2c(n1)CC(C)(C)CC2=O | 101 | 14 | 114 | -5 | 6
O=C(Nc1nnc(-c2ccccc2Cl)o1)c1nc2ccccc2s1 | . | 5 | . | . | .
O=C(Nc1nc2n(n1)C(c1ccccc1)C=C(c1ccccc1)N2)c1ccco1 (configuration not stated) | -23* | 22 | . | 17 | -7
CCOC(=O)C1=C(C)NC(=O)NC1c1ccc2c(c1)OCCO2 (configuration not stated) | 93 | 23 | 106 | 18 | 4
Cc1conc1NC(c1cccs1)c1ccc2cccnc2c1O (configuration not stated) | 49 | . | 77 | 2 | 30*
COc1ccc(C2=Nn3c(nnc3-c3ccccc3)SC2)cc1OC | 76 | . | 106 | . | .
COc1ccc(CN(C(=O)c2cnccn2)C(C(=O)NC(C)(C)C)c2cc(OC)c(OC)c(OC)c2)cc1 (configuration not stated) | . | 70* | . | . | .
CN(CC(=O)NC(=O)NCc1ccco1)Cc1nc2ccccc2c(=O)[nH]1 | -33* | . | . | 6 | 16
CCOC(=O)c1ccc(N=CC2=C(O)CC(c3ccco3)CC2=O)cc1 (configuration not stated) | 87 | . | 78 | . | .
Cc1cc(C)c(O)c(-c2cc(C(=O)Nc3ccc(S(=O)(=O)N4CCOCC4)cc3)[nH]n2)c1 | -11* | 22 | 67 | 6 | 22
O=C(CN1C(=O)c2ccccc2S1(=O)=O)NCCSc1ccccc1 | 83 | . | 44* | 12 | -5
CC(C)CN1C(=S)SC(C)(C)C1n1oc(=O)n(-c2ccc(Cl)cc2)c1=O (configuration not stated) | . | -43 | . | . | .
CSc1ccc(S(=O)(=O)Nc2ccc3c(c2)OCCO3)cc1 | 86 | . | . | 16 | 8
Cn1c(=O)c2c(nc(NCCO)n2CCc2ccccc2)n(C)c1=O | 100 | . | 89 | 19 | 32*
CCOc1ccc(S(=O)(=O)N2CCN(c3ccccc3)CC2)c2cccnc12 | 126 | . | 42* | 10 | 0
Cc1ccc2nc(C(F)OC(F)(F)F)[nH]c2c1 (configuration not stated) | 151 | 73* | 105 | 14 | -4
CC1(C)CC(=O)C2=C(C1)OC(=O)C2(NC(=O)c1cccs1)C(F)(F)F (configuration not stated) | -12* | 10 | 79 | 8 | -8
SMILES | HER2 expr 66K | Htt clearance | SK-BR-3 tox 24h | HEK293 NFkB inh | Jurkat viability
CCCn1cc(S(=O)(=O)CC(=O)N2CCc3ccccc32)c2ccccc21 | 60 | . | 90 | 14 | .
CC1(C)Cn2c(nnc2-c2cccc(O)c2)S1 | 108 | . | 99 | 2 | 5
O=C(CSc1ncnc2sc3c(c12)CCCCC3)NCc1ccco1 | 59 | . | 105 | -1 | 38*
Cc1cc(C(=O)CN2C(=O)c3ccccc3S2(=O)=O)c(C)n1CC1CCCO1 (configuration not stated) | 83 | . | . | 84* | 0
O=C(CSc1nnc(NC(=O)C2CCC2)s1)Nc1ccc(N2CCOCC2)cc1 | 85 | 7 | . | 3 | -6
COCCNC(=O)c1ccccc1NC(=O)c1ccc(OC)c(OC)c1 | 183 | . | 81 | 22 | 14
Nc1ccc2c(c1)N1CCN=C1S2 | 86 | . | 101 | . | .
Cc1ccc(NC(=O)CS(=O)Cc2nc(-c3ccc(C)cc3)oc2C)cc1 (configuration not stated) | . | 6 | . | . | .
